Test: Toxicity liver stage against HepG2, at 10uM
Type: cell-based
Parameters: test concentration 10 uM, cell line HepG2-A16-CD81EGFP
Settings: human, HepG2-A16-CD81EGFP cells; read-out: INHIBITION
How it was run: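 Uninfected HepG2-A16-CD81EGFP cells, 3 × 10^3 per well, 1536-well, plated on prespotted compound at 10 μM final, parasite-free screening media added to match infected plates; puromycin 10 μM positive, DMSO 0.5% negative; run in parallel with 48 h PbLuc assay at 37 °C, 5% CO2; viability by CellTiter-Glo luminescence, normalized to controls.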

SMILES | cytotoxicity at 10 µM
CCC(=O)N1CCCc2c(cnn2C)C1 | 3.12%
O=S(=O)(NCCC(O)c1ccoc1)c1ccc(Cl)s1 (stereo not given) | -0.847%
CCS(=O)(=O)N1CCc2cc(C(=O)N(C)C)c(NCC3CC3)nc2CC1 | 0.0623%
Cc1ccc(C(=O)N2CCc3ncnc(-c4cnn(C)c4)c3CC2)o1 | 2.11%
N#Cc1ccc(C(=O)N2C[C@H](OCc3cccnc3)[C@H]3COC[C@H]32)cc1 | 5.38%
Cc1nc(-c2ccccc2F)sc1C(=O)N1CCC(=O)CC1 | -7.42%
COc1ccc(S(=O)(=O)N2CCCC3(CCCN3S(C)(=O)=O)C2)cc1 (stereo not given) | -0.908%
CCc1ncnc2c1CCN(C(=O)Cc1ccccn1)CC2 | -8.75%
CC(NC(=O)N1CCS(=O)(=O)CC1)c1c(F)cccc1Cl (stereo not given) | 3.54%
COC(=O)c1ncccc1N1CCC(C(O)c2ccccc2)CC1 (stereo not given) | -4.11%
CC(C)c1ocnc1C(=O)N1CCC2(CC1)OCCO2 | 0.0416%
CNC(=O)NC(=O)CN(C)C(c1cccnc1)c1ccc(F)cc1F (stereo not given) | 5.3%
CCOc1ccc2cc(C(=O)NCCC(=O)N(C)C)[nH]c2c1 | -6.16%
Cc1ccccc1C1(CNCc2cnc(N3CCOCC3)nc2)CC1 | -8.23%
Cc1csc(C2CCCN(C(=O)c3cnn4ccc(C)nc34)C2)n1 (stereo not given) | 2.56%
O=C(CS(=O)(=O)Cc1ccc(F)cc1)NCc1ccccc1F | 5.96%
CN1C(=O)CCc2cc(NC(=O)C3CC(=O)N(CC4CC4)C3)ccc21 (stereo not given) | -12.2%
COCCN(Cc1cccs1)C(=O)C1CCCN(C(N)=O)C1 (stereo not given) | 6.4%
COC(=O)c1cccc(S(=O)(=O)NC(=O)CC2CCCC2)c1 | -9.68%
O=C(CCc1nc(C2CC2)no1)c1ccc2c(c1)OCCO2 | -7.04%
O=C(COc1ccccc1NCc1ccc(F)cc1)N1CCOCC1 | -2.82%
c1cncc(-c2nc3c(c(NCC4(c5ccncc5)CC4)n2)CCC3)c1 | 7.77%
COCC(NC(=O)NCc1cccc(C#N)c1)c1ccco1 (stereo not given) | 2.7%

SMILES | cytotoxicity at 10 µM
Cn1cccc(NC(=O)N2CCC(CSc3ccccc3)C2)c1=O (stereo not given) | 40.2%
COc1ccccc1OCCN1CCCC(c2noc(C3CC3)n2)C1 (stereo not given) | 1.26%
COCC(NC(=O)c1cnn(C)c1)c1cccc(C(F)(F)F)c1 (stereo not given) | 1.73%
CS(=O)(=O)N1CCCC12CCN(Cc1ccoc1)CC2 | -3.98%
CCn1nc(CC(C)C)cc1C(=O)NCCCN1CCOCC1 | 1.6%
CC(C)c1nccn1CC(=O)Nc1ccnn1C(C)C(C)C (stereo not given) | 1.11%
O=C(O)[C@@H]1CN(CC(=O)N2CCCCCC2)C[C@H]1c1ccc(F)cc1 | -3.24%
Cc1ncsc1CCN(C)C(=O)CN1CC2(CCNCC2)OC1=O | -7.33%
CC(C)[C@@H]1CN(Cc2c[nH]nc2-c2ccc(F)cc2)C[C@H]1NS(C)(=O)=O | -0.882%
O=C1OCCN1Cc1ccc(C(F)(F)F)cc1F | -0.419%
c1cc2c(cc1CN1CCC(Cc3noc(C4CC4)n3)CC1)OCCO2 | 14.9%
CCc1nc(C)c(C(=O)N[C@@H]2c3ccccc3C[C@@H]2O)o1 | 4.57%
N[C@@H]1c2ccccc2C2(CCN(C(=O)c3ccccc3O)CC2)[C@H]1O | 6.38%
Cc1ncc(S(C)(=O)=O)c(C2CCCNC2)n1 (stereo not given) | 1.17%
CCc1noc(C(C)N2CCN(CCOCC(F)(F)F)CC2)n1 (stereo not given) | -9.45%
Cn1cc(CN2CCCN(C(=O)c3sccc3C#N)CC2)cn1 | -1.37%
COc1ccsc1C(=O)N1CCCC(n2nc(C)cc2C)C1 (stereo not given) | -9.41%
Cc1cc(C)n(C2CCCN(C(=O)Cc3cccs3)C2)n1 (stereo not given) | -20.8%
Cc1cnc(C(=O)N2CCCN(c3nc(C)cs3)CC2)cn1 | -8.81%
O=C(Cc1csc(-c2ccco2)n1)N1CCSCC1 | -16.2%
Cc1noc([C@H]2C[C@@H]3CCN(CC4CC4)C[C@H]3O2)n1 | -7.23%
COc1cc(CNCC(O)c2ccc(C)cc2)cc2c1OCO2 (stereo not given) | -0.282%

From ChEMBL document CHEMBL4513216, “Probing the Open Global Health Chemical Diversity Library for Multistage-Active Starting Points for Next-Generation Antimalarials” (ACS Infect Dis, 2020)
